Molecular target: Nuclear receptor ROR-alpha (Homo sapiens) (UniProt P35398)
Assay: dose-dependent lowering of GAL4-RORa luciferase – cell-based, luminescence, assay provider, RORA inverse agonist project, dose response (AID 463152)
Settings: HEK293T GAL4-RORa LBD luciferase reporter, 20 h
In short: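 Test system: HEK293T with GAL4-RORα LBD and UAS-luciferase reporter; Timing: 20 h compound treatment; Detection: luciferase luminescence; Measure: IC50 from four-parameter fit of signal relative to DMSO; Control set: DMSO-treated wells as reference; Replicates: n of 8.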

Nuclear receptor ROR-alpha (Homo sapiens), sequence (P35398 whole entry, looked up, the tested form may be a part): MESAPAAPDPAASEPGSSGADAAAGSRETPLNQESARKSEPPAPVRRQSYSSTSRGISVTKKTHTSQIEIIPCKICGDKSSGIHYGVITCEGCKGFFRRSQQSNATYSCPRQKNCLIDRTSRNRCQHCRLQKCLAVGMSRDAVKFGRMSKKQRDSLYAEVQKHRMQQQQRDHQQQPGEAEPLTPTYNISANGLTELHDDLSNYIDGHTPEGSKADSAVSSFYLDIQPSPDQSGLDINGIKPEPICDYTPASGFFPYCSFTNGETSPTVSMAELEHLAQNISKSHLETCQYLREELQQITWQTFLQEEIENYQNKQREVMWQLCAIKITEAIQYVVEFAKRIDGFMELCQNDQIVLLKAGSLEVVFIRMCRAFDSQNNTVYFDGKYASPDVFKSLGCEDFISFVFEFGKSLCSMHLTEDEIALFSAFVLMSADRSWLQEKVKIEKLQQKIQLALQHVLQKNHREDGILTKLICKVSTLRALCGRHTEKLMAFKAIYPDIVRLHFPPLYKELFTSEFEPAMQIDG

O=S(=O)(Nc1ccc(C(O)(C(F)(F)F)C(F)(F)F)cc1)c1cccs1
IC50: 480 nM
